Source: ChEMBL document CHEMBL3774321, “Systematic diversification of benzylidene heterocycles yields novel inhibitor scaffolds selective for Dyrk1A, Clk1 and CK2” (Eur J Med Chem, 2016)

Assays:
[1] = Half life in rat plasma at 1 uM by LC-MS/MS analysis; format: ADME, cell-free
Summary of the method: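 Pooled heparinized rat plasma incubated with 1 μM compound at 37 °C, sampled at 0, 5, 15, 30, 60 and 120 min. Reaction stopped with 5 volumes cold acetonitrile containing internal standard. Remaining compound quantified by LC-MS/MS. Half-life given as mean of two experiments.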

[2] = Growth inhibition of human U87MG cells after 4 days by MTT assay; format: functional, cell-based, U-87MG ATCC; conditions: U-87 MG, 96 h
Casein kinase II [3] = biological target: Casein kinase II (Homo sapiens, UniProt P19784+P67870+P68400); test: (§1) Inhibition of CK2 (unknown origin) using RRRDDDSDDD-NH2 as susbtrate incubated for 15 mins in presence of [gamma-32P]ATP; format: protein-complex assay
Casein kinase II (Homo sapiens, UniProt P19784+P67870+P68400), sequence (P67870 whole entry): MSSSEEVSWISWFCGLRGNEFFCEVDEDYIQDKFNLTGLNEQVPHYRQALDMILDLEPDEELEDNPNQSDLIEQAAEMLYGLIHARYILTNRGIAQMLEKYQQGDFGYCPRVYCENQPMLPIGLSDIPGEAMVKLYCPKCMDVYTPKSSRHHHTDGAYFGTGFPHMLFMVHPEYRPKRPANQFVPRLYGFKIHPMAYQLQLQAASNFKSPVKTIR
Casein kinase II (Homo sapiens, UniProt P19784+P67870+P68400), sequence (P68400 whole entry): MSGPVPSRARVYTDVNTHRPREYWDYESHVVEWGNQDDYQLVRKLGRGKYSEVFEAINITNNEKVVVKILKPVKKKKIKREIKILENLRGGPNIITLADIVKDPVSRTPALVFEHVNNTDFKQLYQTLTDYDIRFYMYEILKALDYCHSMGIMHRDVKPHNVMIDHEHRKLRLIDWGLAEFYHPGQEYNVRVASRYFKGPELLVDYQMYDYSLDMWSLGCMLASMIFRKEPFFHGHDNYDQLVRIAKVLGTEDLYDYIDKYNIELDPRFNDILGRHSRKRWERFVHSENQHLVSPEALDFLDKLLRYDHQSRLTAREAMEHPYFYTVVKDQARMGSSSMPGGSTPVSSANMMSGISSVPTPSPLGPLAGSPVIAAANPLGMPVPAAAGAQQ
Casein kinase II (Homo sapiens, UniProt P19784+P67870+P68400), sequence (P19784 whole entry): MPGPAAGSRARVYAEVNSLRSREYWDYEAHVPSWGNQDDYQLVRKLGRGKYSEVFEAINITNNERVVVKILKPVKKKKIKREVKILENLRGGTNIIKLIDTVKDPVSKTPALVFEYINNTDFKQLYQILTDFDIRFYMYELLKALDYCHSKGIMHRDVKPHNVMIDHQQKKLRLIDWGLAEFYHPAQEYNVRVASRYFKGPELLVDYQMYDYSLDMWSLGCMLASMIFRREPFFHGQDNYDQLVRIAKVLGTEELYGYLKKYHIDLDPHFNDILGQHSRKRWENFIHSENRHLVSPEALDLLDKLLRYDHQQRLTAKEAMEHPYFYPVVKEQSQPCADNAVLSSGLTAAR

[4] = biological target: Protein kinase C beta type (Homo sapiens, UniProt P05771); test: Inhibition of PKCbeta (unknown origin) incubated for 15 mins in presence of [gamma-32P]ATP
Protein kinase C beta type, sequence (P05771 whole entry): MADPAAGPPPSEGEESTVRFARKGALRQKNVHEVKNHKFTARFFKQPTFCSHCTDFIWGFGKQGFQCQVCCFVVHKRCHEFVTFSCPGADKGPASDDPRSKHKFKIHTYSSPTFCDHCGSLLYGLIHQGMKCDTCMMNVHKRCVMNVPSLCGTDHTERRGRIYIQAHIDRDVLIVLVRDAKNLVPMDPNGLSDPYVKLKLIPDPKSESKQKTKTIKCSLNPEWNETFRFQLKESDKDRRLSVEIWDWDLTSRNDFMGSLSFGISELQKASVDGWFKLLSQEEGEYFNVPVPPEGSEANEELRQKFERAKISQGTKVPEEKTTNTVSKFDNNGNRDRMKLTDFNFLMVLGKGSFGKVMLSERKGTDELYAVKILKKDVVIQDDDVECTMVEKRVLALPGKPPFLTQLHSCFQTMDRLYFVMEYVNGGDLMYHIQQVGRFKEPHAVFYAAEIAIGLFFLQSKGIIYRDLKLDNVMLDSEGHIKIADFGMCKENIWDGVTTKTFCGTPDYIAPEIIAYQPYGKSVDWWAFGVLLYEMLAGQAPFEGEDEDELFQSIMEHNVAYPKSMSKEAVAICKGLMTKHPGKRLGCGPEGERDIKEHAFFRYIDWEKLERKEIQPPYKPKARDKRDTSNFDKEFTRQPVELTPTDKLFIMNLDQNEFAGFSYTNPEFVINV
Summary of the method: (§2)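 Purified recombinant kinase assayed with 100 μM ATP. Values averaged from at least two independent determinations.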

[5] = biological target: Epidermal growth factor receptor (Homo sapiens, UniProt P00533); test: Inhibition of EGFR (unknown origin) incubated for 15 mins in presence of [gamma-32P]ATP; summary of the method: as §2
Epidermal growth factor receptor, sequence (P00533 whole entry): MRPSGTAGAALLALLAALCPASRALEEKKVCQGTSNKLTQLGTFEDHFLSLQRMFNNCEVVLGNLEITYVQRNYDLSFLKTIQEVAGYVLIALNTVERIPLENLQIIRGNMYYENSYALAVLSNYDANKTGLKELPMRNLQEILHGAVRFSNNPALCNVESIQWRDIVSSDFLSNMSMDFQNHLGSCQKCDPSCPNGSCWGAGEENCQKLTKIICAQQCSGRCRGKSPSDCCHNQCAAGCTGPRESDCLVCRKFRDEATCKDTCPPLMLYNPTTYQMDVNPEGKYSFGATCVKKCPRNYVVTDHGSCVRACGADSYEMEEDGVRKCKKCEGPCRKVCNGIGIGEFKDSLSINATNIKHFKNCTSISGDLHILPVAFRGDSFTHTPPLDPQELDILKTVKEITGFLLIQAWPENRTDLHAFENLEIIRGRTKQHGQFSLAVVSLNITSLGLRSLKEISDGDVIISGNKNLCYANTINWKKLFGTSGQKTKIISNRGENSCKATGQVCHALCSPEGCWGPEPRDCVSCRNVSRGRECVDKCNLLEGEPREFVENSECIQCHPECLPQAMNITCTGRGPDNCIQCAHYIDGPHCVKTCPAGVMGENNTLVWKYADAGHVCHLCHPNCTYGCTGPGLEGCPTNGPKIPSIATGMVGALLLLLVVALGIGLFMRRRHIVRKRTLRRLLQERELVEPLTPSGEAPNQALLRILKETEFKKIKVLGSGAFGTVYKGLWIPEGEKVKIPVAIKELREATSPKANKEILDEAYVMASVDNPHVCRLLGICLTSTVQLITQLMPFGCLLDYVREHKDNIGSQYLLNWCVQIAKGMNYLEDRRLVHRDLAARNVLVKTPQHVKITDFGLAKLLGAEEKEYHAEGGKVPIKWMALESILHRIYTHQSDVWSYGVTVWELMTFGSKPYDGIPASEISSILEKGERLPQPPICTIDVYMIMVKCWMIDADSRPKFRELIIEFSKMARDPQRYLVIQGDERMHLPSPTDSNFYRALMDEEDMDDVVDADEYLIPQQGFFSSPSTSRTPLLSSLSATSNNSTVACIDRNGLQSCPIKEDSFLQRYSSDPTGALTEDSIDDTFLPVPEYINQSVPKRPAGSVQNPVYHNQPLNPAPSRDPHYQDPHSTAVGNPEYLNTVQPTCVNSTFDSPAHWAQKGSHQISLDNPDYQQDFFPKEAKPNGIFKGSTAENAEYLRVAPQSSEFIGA

[6] = biological target: T1, Dual specificity tyrosine-phosphorylation-regulated kinase 2 (Homo sapiens, UniProt Q92630); test: Inhibition of recombinant human N-terminal GST-tagged DYRK2 expressed in Escherichia coli BL21(DE3) cells using KKISGRLSPIMTEQ-NH2 as substrate incubated for 15 mins in presence of [gamma-32P]ATP
T1 sequence (Q92630 whole entry): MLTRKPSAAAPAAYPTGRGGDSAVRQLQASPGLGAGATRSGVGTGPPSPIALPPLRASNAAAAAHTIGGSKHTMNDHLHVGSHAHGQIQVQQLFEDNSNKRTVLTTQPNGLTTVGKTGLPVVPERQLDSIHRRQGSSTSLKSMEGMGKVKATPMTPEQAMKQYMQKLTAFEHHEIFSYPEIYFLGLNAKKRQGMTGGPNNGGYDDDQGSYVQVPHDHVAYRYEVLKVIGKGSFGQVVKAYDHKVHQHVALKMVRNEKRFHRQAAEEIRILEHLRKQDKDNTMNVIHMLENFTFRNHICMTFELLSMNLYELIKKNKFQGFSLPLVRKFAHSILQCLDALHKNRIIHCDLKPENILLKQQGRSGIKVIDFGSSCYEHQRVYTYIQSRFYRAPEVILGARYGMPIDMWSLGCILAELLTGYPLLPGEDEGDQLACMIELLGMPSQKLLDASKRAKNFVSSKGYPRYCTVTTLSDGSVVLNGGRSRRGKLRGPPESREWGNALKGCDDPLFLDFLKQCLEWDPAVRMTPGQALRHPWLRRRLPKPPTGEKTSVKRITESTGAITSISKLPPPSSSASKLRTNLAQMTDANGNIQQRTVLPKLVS
Summary of the method: (§3)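 Purified recombinant kinase with 100 µM ATP. IC50 values are averages of at least two independent determinations.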

[7] = biological target: Dual specificity tyrosine-phosphorylation-regulated kinase 1B (Homo sapiens, UniProt Q9Y463); test: Inhibition of full length recombinant human GST-tagged DYRK1B expressed in insect cells using KKISGRLSPIMTEQ-NH2 as substrate incubated for 15 mins in presence of [gamma-32P]ATP
Dual specificity tyrosine-phosphorylation-regulated kinase 1B, sequence (Q9Y463 whole entry, the tested form may be a part): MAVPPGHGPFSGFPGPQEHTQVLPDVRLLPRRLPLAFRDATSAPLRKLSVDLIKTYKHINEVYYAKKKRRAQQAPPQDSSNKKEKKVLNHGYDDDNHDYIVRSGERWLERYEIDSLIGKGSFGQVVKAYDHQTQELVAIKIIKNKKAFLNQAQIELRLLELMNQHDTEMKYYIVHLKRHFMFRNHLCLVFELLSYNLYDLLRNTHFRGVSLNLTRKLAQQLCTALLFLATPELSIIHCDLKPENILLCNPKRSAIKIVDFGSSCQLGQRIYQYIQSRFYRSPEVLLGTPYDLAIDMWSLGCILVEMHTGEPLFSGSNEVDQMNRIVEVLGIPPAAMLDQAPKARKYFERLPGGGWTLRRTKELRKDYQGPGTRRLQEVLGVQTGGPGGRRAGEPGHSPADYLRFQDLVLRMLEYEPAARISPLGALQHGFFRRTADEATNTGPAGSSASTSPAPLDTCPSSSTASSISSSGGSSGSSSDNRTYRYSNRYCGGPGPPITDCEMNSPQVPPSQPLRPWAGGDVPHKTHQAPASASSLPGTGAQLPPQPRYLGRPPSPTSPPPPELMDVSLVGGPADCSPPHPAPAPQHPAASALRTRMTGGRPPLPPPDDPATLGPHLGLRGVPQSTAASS

[8] = biological target: Dual specificity protein kinase CLK1 (Homo sapiens, UniProt P49759); test: Inhibition of recombinant human GST-tagged CLK1 catalytic domain (129 to 484 residues) expressed in Escherichia coli using GRSRSRSRSRSRSRSR as substrate incubated for 15 mins in presence of [gamma-32P]ATP; summary of the method: as §3
Dual specificity protein kinase CLK1, sequence (P49759 whole entry, the tested form may be a part): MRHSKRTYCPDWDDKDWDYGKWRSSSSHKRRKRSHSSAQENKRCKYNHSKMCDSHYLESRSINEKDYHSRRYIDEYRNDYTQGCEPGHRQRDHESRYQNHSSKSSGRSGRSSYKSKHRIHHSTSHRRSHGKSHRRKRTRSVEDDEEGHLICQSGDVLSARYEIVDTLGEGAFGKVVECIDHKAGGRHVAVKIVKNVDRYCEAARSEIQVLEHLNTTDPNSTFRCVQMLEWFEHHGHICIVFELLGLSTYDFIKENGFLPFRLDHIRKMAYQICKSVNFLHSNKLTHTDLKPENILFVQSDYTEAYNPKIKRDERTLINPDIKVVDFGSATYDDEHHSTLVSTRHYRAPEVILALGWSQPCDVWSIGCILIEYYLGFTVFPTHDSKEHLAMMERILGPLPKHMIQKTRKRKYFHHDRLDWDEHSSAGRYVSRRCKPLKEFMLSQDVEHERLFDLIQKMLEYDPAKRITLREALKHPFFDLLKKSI

[9] = biological target: T2, Dual specificity tyrosine-phosphorylation-regulated kinase 1A (Homo sapiens, UniProt Q13627); test: Inhibition of recombinant human N-terminal His6-tagged DYRK1A catalytic domain expressed in Escherichia coli BL21(DE3) cells using KKISGRLSPIMTEQ-NH2 as substrate incubated for 15 mins in presence of [gamma-32P]ATP
[10] = biological target: T2, Dual specificity tyrosine-phosphorylation-regulated kinase 1A; test: Inhibition of tetracycline-inducible EGFP-DYRK1A (unknown origin) expressed in HEK293 cells coexpressing full length human EGFP-tau protein assessed as reduction in tau-Thr212 phosphorylation incubated overnight by immunoblotting assay
Casein kinase II [11] = biological target: Casein kinase II (Homo sapiens, UniProt P67870+P68400+P19784); test: as §1; format: protein-complex assay
Casein kinase II (Homo sapiens, UniProt P67870+P68400+P19784), sequence (P67870 whole entry): as the sequence (P67870 whole entry) above
Casein kinase II (Homo sapiens, UniProt P67870+P68400+P19784), sequence (P68400 whole entry): as the sequence (P68400 whole entry) above
Casein kinase II (Homo sapiens, UniProt P67870+P68400+P19784), sequence (P19784 whole entry): as the sequence (P19784 whole entry) above

[12] = Dissociation constant, pKa of compound; format: physicochemical
Plasma = test: Metabolic stability in rat plasma assessed as drug degradation at 1 uM after 120 mins by LC-MS/MS analysis; format: ADME, cell-free; conditions: 2 h
Summary of the method: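 Compound (1 µM) in pooled heparinised rat plasma at 37 °C, sampled at 0, 5, 15, 30, 60 and 120 min. Reaction stopped with 5 volumes of cold acetonitrile containing internal standard. Remaining compound was measured by LC-MS/MS; means of two experiments.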

SMILES | half-life at 1 µM [1] | IC50 (Casein kinase II [3]) | IC50 [4] | IC50 ([5]; read-out: IC50) | IC50 ([6]; read-out: IC50) | IC50 [7] | IC50 [8] | IC50 [9] | IC50 [10] | IC50 ([4]; read-out: IC50) | IC50 (Casein kinase II [11]) | pKa [12] | IC50 [6] | IC50 [5] | Stability (Plasma) | IC50 [2]
CCOC(=O)[C@H](Cc1ccccc1)NC(C)=O | < 0.0833 h |  |  |  |  |  |  |  |  |  |  |  |  |  |  | 
COc1ccc2c(c1)[nH]c1c(C)nccc12 [HARMINE] |  |  |  |  |  |  |  |  |  |  |  |  |  |  |  | 7.2 µM
CC1C/C(=C\c2ccc3ncsc3c2)C(=O)O1 (stereo not drawn) |  | > 10 µM | Not Active | > 10 µM | > 10 µM | 1.68 µM | 0.17 µM | 1.08 µM |  |  |  |  |  |  |  | 
COc1ccc([C@@H]2Sc3ccccc3N(CCN(C)C)C(=O)[C@@H]2OC(C)=O)cc1 [DILTIAZEM] | 2.08 h |  |  |  |  |  |  |  |  |  |  |  |  |  |  | 
O=C1NC(=O)/C(=C/c2ccc3nccnc3c2)S1 |  | 0.02 µM | Not Active | > 10 µM | 0.1 µM | 0.08 µM | 0.07 µM | 0.03 µM | 1.6 µM |  |  |  |  |  |  | 0.32 µM
O=C1NC(=S)S/C1=C\c1ccc2c(c1)CCO2 |  | 0.1 µM |  | > 10 µM | 1 µM | 0.3 µM | 0.5 µM | 0.1 µM |  | > 10 µM |  |  |  |  |  | 5.6 µM
COc1ccc(/C=C2\NC(=O)NC2=O)cc1 |  |  | Not Active |  |  | > 10 µM | 10 µM | 6.4 µM |  |  | Not Active | 8.9 | Not Active |  |  | 
O=C1OCC/C1=C\c1ccc2c(c1)OCO2 |  | > 10 µM | Not Active | > 10 µM | 0.99 µM | 2.63 µM | > 10 µM | 0.6 µM |  |  |  |  |  |  |  | 
O=C1OCC/C1=C\c1ccc2c(c1)CCCO2 |  | > 10 µM | Not Active | > 10 µM | > 10 µM | 6.7 µM | 3.9 µM | 0.93 µM |  |  |  |  |  |  |  | 
O=C1OCC/C1=C\c1ccc2c(c1)OCCO2 |  | > 10 µM | Not Active | > 10 µM | 2.04 µM | 4.29 µM | > 10 µM | 0.88 µM |  |  |  |  |  |  |  | 
O=C1NC(=S)N/C1=C\c1ccc2ncsc2c1 |  | 2.4 µM |  | > 10 µM | 1.5 µM | 0.9 µM | 0.02 µM | 0.7 µM |  | > 10 µM |  |  |  |  |  | 
O=C1OCC/C1=C\c1ccc2c(c1)CCO2 | > 2 h | > 10 µM | Not Active | > 10 µM | 0.82 µM | 2.17 µM | > 10 µM | 0.96 µM |  |  |  |  |  |  | Stable | 
COc1ccc(/C=C2\NC(=O)SC2=O)cc1 |  | 0.17 µM | Not Active |  | 9.2 µM | 5.2 µM | 3.6 µM | 1.3 µM |  |  |  |  |  | Not Active |  | 

More lines, main results first:

half-life at 1 µM [1] | IC50 (Casein kinase II [3]) | IC50 [4] | IC50 ([5]; read-out: IC50) | IC50 ([6]; read-out: IC50) | IC50 [7] | IC50 [8] | IC50 [9] | IC50 [10] | IC50 ([4]; read-out: IC50) | IC50 (Casein kinase II [11]) | pKa [12] | IC50 [6] | IC50 [5] | Stability (Plasma) | SMILES | IC50 [2]
 | > 10 µM | Not Active |  |  | 10.5 µM | 4.37 µM | 1.2 µM |  |  |  |  | Not Active |  |  | COc1ccc(/C=C2\CC(C)OC2=O)cc1 (stereo not drawn) | 
 |  | Not Active |  | > 10 µM | 3.8 µM | > 10 µM | 1.81 µM |  |  | Not Active |  |  | Not Active |  | COc1ccc(/C=C2\CCOC2=O)cc1 | 
 | 0.22 µM | Not Active |  | > 10 µM | 1.5 µM | 5.7 µM | 0.25 µM |  |  |  | 5.8 |  | Not Active |  | COc1ccc(/C=C2/SC(=S)NC2=O)cc1 | 9.5 µM
 | > 10 µM | Not Active |  | > 10 µM | 5.8 µM | 7.52 µM | 1.1 µM |  |  |  |  |  | Not Active |  | COc1ccc(/C=C2\CCCOC2=O)cc1 | 
 |  |  |  |  |  |  | > 10 µM |  |  |  |  |  |  |  | COc1ccc(/C=C2\CC(=O)NC2=O)cc1 | 
